Laboratory results as given in ChEMBL document CHEMBL1140759, “Synthesis, anti-Toxoplasma gondii and antimicrobial activities of benzaldehyde 4-phenyl-3-thiosemicarbazones and 2-[(phenylmethylene)hydrazono]-4-oxo-3-phenyl-5-thiazolidineacetic acids” (Bioorg Med Chem, 2008).

How the values were obtained:
[1] = test system: Mycobacterium tuberculosis; experiment: Antimicrobial activity against Mycobacterium tuberculosis at 300 ug/disc; type: functional; conditions: read-out: IZ
Summary of the method: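 Agar disc diffusion: paper discs loaded with compound placed on agar plates seeded with a standardised microbial suspension. DMSO-only discs served as negative control. Chloramphenicol and rifampicin (bacteria) or nistatin (fungi) gave reference zones. Read-out was mean zone of inhibition diameter (mm). Each experiment was run three times and repeated if results differed.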

[2] = test system: Candida; experiment: Antimicrobial activity against Candida sp. IMUR720 at 300 ug/disc; type: functional; conditions: read-out: IZ
Summary of the method: (§1)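 Disc diffusion on agar plates inoculated with a standardized microbial suspension, with paper discs carrying known compound amounts. DMSO-only discs served as negative controls, and chloramphenicol, rifampicin (bacteria) or nistatin (fungi) as references. The read-out is the mean inhibition zone diameter in mm. Each run was done three times and repeated if results differed.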

[3] = test system: Enterococcus faecalis; experiment: Antimicrobial activity against Streptococcus faecalis at 300 ug/disc; type: functional; conditions: read-out: IZ; summary of the method: as §1
[4] = test system: Candida; experiment: Antimicrobial activity against Candida sp. IMUR1224 at 300 ug/disc; type: functional; conditions: read-out: IZ; summary of the method: as §1
[5] = test system: Micrococcus luteus; experiment: Antimicrobial activity against Micrococcus luteus at 300 ug/disc; type: functional; conditions: read-out: IZ; summary of the method: as §1
[6] = test system: Toxoplasma gondii; experiment: Antiparasitic activity against Toxoplasma gondii infected african green monkey Vero cells at 5 mM assessed as infected cells; type: functional
Summary of the method: (§2)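 Vero cells were infected with RH-strain tachyzoites (5:1 parasite:cell) for 1 h, washed with PBS, and grown 24 h at 37 °C in medium 199 with 5% FCS. Compound was then added for 24 h. Cells were fixed with Bouin's, stained with Giemsa, and at least 400 cells were counted by light microscopy for the percentage infected. Hydroxyurea and sulfadiazine served as references.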

[7] = test system: Bacillus subtilis; experiment: Antimicrobial activity against Bacillus subtilis at 300 ug/disc; type: functional; conditions: read-out: IZ; summary of the method: as §1
[8] = test system: Toxoplasma gondii; experiment: Antiparasitic activity against Toxoplasma gondii infected african green monkey Vero cells at 8 mM assessed as infected cells; type: functional; summary of the method: as §2
[9] = test system: Toxoplasma gondii; experiment: Antiparasitic activity against Toxoplasma gondii infected african green monkey Vero cells at 20 mM assessed as infected cells; type: functional; summary of the method: as §2
[10] = test system: Candida; experiment: Antimicrobial activity against Candida sp. IMUR4249 at 300 ug/disc; type: functional; conditions: read-out: IZ; summary of the method: as §1
[11] = test system: Toxoplasma gondii; experiment: Inhibition of intracellular parasite Toxoplasma gondii; type: functional, organism-based
Summary of the method: (§3)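 Infected Vero cultures were exposed to compound at 0.01–30 mM for 24 h, in triplicate per assay. IC50 for infected cells and intracellular parasites was derived by non-linear regression, using trypan blue exclusion.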

[12] = test system: Vero; experiment: Inhibition of uninfected african green monkey Vero cells; type: cell-based; conditions: Chlorocebus sabaeus
[13] = test system: Candida albicans; experiment: Antimicrobial activity against Candida albicans at 300 ug/disc; type: functional; conditions: read-out: IZ; summary of the method: as §1
[14] = test system: Klebsiella pneumoniae; experiment: Antimicrobial activity against Klebsiella pneumoniae at 300 ug/disc; type: functional; conditions: read-out: IZ; summary of the method: as §1
[15] = test system: Toxoplasma gondii; experiment: Inhibition of Toxoplasma gondii infected in african green monkey Vero cells; type: functional, organism-based; summary of the method: as §3
[16] = test system: Escherichia coli; experiment: Antimicrobial activity against Escherichia coli at 300 ug/disc; type: functional; conditions: read-out: IZ; summary of the method: as §1
[17] = test system: Toxoplasma gondii; experiment: Antiparasitic activity against Toxoplasma gondii infected african green monkey Vero cells at 0.1 mM assessed as infected cells; type: functional; summary of the method: as §2
[18] = test system: Staphylococcus aureus; experiment: Antimicrobial activity against Staphylococcus aureus at 300 ug/disc; type: functional; conditions: read-out: IZ; summary of the method: as §1
[19] = test system: Saccharomyces cerevisiae; experiment: Antimicrobial activity against Saccharomyces cerevisiae at 300 ug/disc; type: functional; conditions: read-out: IZ; summary of the method: as §1
[20] = test system: Mycolicibacterium smegmatis; experiment: Antimicrobial activity against Mycobacterium smegmatis at 300 ug/disc; type: functional; conditions: read-out: IZ; summary of the method: as §1
[21] = test system: Toxoplasma gondii; experiment: Antiparasitic activity against Toxoplasma gondii infected african green monkey Vero cells at 2 mM assessed as infected cells; type: functional; summary of the method: as §2
[22] = test system: Mycolicibacterium phlei; experiment: Antimicrobial activity against Mycobacterium phlei at 300 ug/disc; type: functional; conditions: read-out: IZ; summary of the method: as §1

Row | Compound | Activity [6] [%] | Activity [8] [%] | Activity [9] [%] | IC50 [11] [µM] | IC50 [12] [µM] | IC50 [15] [µM] | Activity [17] [%] | Activity [21] [%] | also measured
1 | Cc1cccc(/C=N/N=C2\SC(CC(=O)O)C(=O)N2c2ccccc2)c1 (stereo not given) | 16.19 | 10.13 | 0 | 500 | 9000 | 1000 | 66 | 15.54 | zone of inhibition at 300 µg/disc [1]: < 7 mm; zone of inhibition at 300 µg/disc [2]: < 7 mm; zone of inhibition at 300 µg/disc [3]: 11 mm; zone of inhibition at 300 µg/disc [4]: < 7 mm; zone of inhibition at 300 µg/disc [5]: 22 mm; zone of inhibition at 300 µg/disc [7]: < 7 mm; zone of inhibition at 300 µg/disc [10]: < 7 mm; zone of inhibition at 300 µg/disc [13]: 9 mm; zone of inhibition at 300 µg/disc [14]: < 7 mm; zone of inhibition at 300 µg/disc [16]: < 7 mm; zone of inhibition at 300 µg/disc [18]: < 7 mm; zone of inhibition at 300 µg/disc [19]: < 7 mm; zone of inhibition at 300 µg/disc [20]: < 7 mm; zone of inhibition at 300 µg/disc [22]: < 7 mm
2 | S=C(N/N=C/c1cccc(Cl)c1)Nc1ccccc1 | 52.06 | 24.49 | 0 | 3000 | 10000 | 7000 | 44.52 | 60.69 | –
3 | Cc1cccc(/C=N/NC(=S)Nc2ccccc2)c1 | 26.86 | 22.72 | 0 | 2000 | 5000 | 5000 | 66.23 | 39.82 | –
4 | Nc1ccc(S(=O)(=O)Nc2ncccn2)cc1 [SULFADIAZINE] | 29.55 | 6.84 | 0 | 3000 | 8000 | 3000 | 53.84 | 48.71 | –
5 | CN(C)c1ccc(/C=N/NC(=S)Nc2ccccc2)cc1 | 18.14 | 13.46 | 0 | 1000 | 6000 | 2000 | 76.14 | 35.81 | –
6 | S=C(N/N=C/c1ccc(Cl)c(Cl)c1)Nc1ccccc1 | 21.96 | 4.54 | 0 | 2000 | 6000 | 5000 | 49.18 | 38.02 | –
7 | Fc1ccc(/C=N/NC(=S)Nc2ccccc2)cc1 | 28 | 19.83 | 0 | 1000 | 10000 | 2000 | 46.59 | 35.2 | –
8 | COc1cc(/C=N/NC(=S)Nc2ccccc2)cc(OC)c1OC | 24.32 | 23.17 | 0 | 2000 | 10000 | 3000 | 76.37 | 72.04 | –
9 | Cc1ccc(/C=N/N=C2\SC(CC(=O)O)C(=O)N2c2ccccc2)cc1 (stereo not given) | 0 | 0 | 0 | 50 | 1000 | 100 | 39.2 | 1.23 | zone of inhibition at 300 µg/disc [1]: < 7 mm; zone of inhibition at 300 µg/disc [3]: 12 mm; zone of inhibition at 300 µg/disc [5]: 16 mm; zone of inhibition at 300 µg/disc [7]: < 7 mm; zone of inhibition at 300 µg/disc [14]: < 7 mm; zone of inhibition at 300 µg/disc [16]: < 7 mm; zone of inhibition at 300 µg/disc [18]: < 7 mm; zone of inhibition at 300 µg/disc [20]: < 7 mm; zone of inhibition at 300 µg/disc [22]: < 7 mm
10 | S=C(N/N=C/c1ccccc1)Nc1ccccc1 | 31.83 | 13.52 | 0 | 4000 | 5000 | 5000 | 82.5 | 77.82 | –
11 | S=C(N/N=C/c1ccc(Cl)cc1Cl)Nc1ccccc1 | 31.32 | 12.08 | 0 | 1000 | 6000 | 2000 | 49.33 | 33.28 | –
12 | CC(C)(C)c1cc(/C=N/NC(=S)Nc2ccccc2)cc(C(C)(C)C)c1O | 30.51 | 6.42 | 0 | 4000 | 10000 | 5000 | 63.44 | 64.07 | –
13 | Cc1ccc(/C=N/NC(=S)Nc2ccccc2)cc1 | 27.84 | 2.96 | 0 | 3000 | 8000 | 4000 | 51.08 | 36.78 | –
14 | NC(=O)NO [HYDROXYUREA] | 10.4 | 7.37 | 0 | 100 | 1000 | 500 | 58.23 | 22.78 | –
15 | COc1cccc(/C=N/NC(=S)Nc2ccccc2)c1 | 9.7 | 5.9 | 0 | 1000 | 5000 | 2000 | 53.6 | 34.82 | –
16 | COc1ccc(/C=N/N=C2\SC(CC(=O)O)C(=O)N2c2ccccc2)cc1 (stereo not given) | 5.9 | 0 | 0 | – | 6000 | 500 | 27.32 | 4.51 | zone of inhibition at 300 µg/disc [1]: < 7 mm; zone of inhibition at 300 µg/disc [2]: < 7 mm; zone of inhibition at 300 µg/disc [3]: < 7 mm; zone of inhibition at 300 µg/disc [4]: < 7 mm; zone of inhibition at 300 µg/disc [5]: 16 mm; zone of inhibition at 300 µg/disc [7]: 11 mm; zone of inhibition at 300 µg/disc [10]: 16 mm; zone of inhibition at 300 µg/disc [13]: 15 mm; zone of inhibition at 300 µg/disc [14]: < 7 mm; zone of inhibition at 300 µg/disc [16]: < 7 mm; zone of inhibition at 300 µg/disc [18]: < 7 mm; zone of inhibition at 300 µg/disc [19]: < 7 mm; zone of inhibition at 300 µg/disc [20]: < 7 mm; zone of inhibition at 300 µg/disc [22]: < 7 mm
17 | COc1ccc(/C=N/NC(=S)Nc2ccccc2)c(OC)c1 | 9.2 | 3.6 | 1.49 | 2000 | 5000 | 2000 | 73 | 41.44 | –
18 | COc1ccc(/C=N/NC(=S)Nc2ccccc2)cc1 | 19 | 12.36 | 0 | 1000 | 6000 | 2000 | 50.43 | 29.39 | –
19 | COc1cc(/C=N/N=C2\SC(CC(=O)O)C(=O)N2c2ccccc2)ccc1O (stereo not given) | 3.5 | 0 | 0 | 1000 | 100 | 3000 | 46.02 | 41.96 | zone of inhibition at 300 µg/disc [1]: < 7 mm; zone of inhibition at 300 µg/disc [2]: < 7 mm; zone of inhibition at 300 µg/disc [3]: < 7 mm; zone of inhibition at 300 µg/disc [4]: < 7 mm; zone of inhibition at 300 µg/disc [5]: < 7 mm; zone of inhibition at 300 µg/disc [7]: < 7 mm; zone of inhibition at 300 µg/disc [13]: < 7 mm; zone of inhibition at 300 µg/disc [14]: < 7 mm; zone of inhibition at 300 µg/disc [16]: < 7 mm; zone of inhibition at 300 µg/disc [18]: < 7 mm; zone of inhibition at 300 µg/disc [19]: < 7 mm; zone of inhibition at 300 µg/disc [20]: < 7 mm; zone of inhibition at 300 µg/disc [22]: < 7 mm
20 | Fc1ccccc1/C=N/NC(=S)Nc1ccccc1 | 14.32 | 29.29 | 0 | 1000 | 4000 | 1500 | 91.5 | 28.13 | –
21 | COc1cc(/C=N/NC(=S)Nc2ccccc2)ccc1O | 19.3 | 2.6 | 0 | 100 | 6000 | 1000 | 80.05 | 19.7 | –
22 | S=C(N/N=C/c1ccc(Cl)cc1)Nc1ccccc1 | 38.7 | 21.05 | 0 | 1500 | 10000 | 7000 | 70.01 | 34.8 | –
